Measured values as given in ChEMBL document CHEMBL2177004, “Synthesis and SAR of b-annulated 1,4-dihydropyridines define cardiomyogenic compounds as novel inhibitors of TGFβ signaling” (J Med Chem, 2012).
Active and inactive are the calls of the source. The rule behind the calls is not given here.

What was measured:
CGR8 [1] = assay: Promotion of cardiogenesis in mouse CGR8 cells carrying Myh6-GFP compound treated at 1 to 5 uM on days 3 to 5 measured on day 10 post differentiation by GFP reporter assay; format: functional, cell-based
Method in brief: (§1)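 Differentiation used CGR8 mESCs carrying a Myh6 (α-MHC)-GFP reporter, seeded in LIF-free high-glucose DMEM with 10% FBS. Compound was given on days 3–5 of differentiation. α-MHC-GFP fluorescence was quantified by high-content imaging on day 10, and data were normalized.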

J1 (Mus musculus) = assay: Inhibition of mesoderm formation in mouse J1 cells carrying brachyury/T-GFP compound treated on day 1 measured on day 4 of differentiation by flow cytometry
HEK-293T = assay: Inhibition of Activin receptor signaling in activin A-stimulated human HEK293T cells assessed as inhibition of SMAD activation at 2.5 uM after 2 to 22 hrs by dual Luciferase Assay; format: cell-based
Method in brief: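 HEK-293T cells bulk co-transfected with an SBE-4–firefly luciferase reporter and a TK-driven Renilla plasmid for normalization, in DMEM with 2% FBS. After 12–14 h, cells were replated at 25,000/well in DMEM with 1% FBS and rested 2 h. Compound was then added with Activin A (10 ng/mL) for 20–22 h. Dual luciferase read-out was compared with DMSO, run in triplicate, with ≥2 independent experiments.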

TGF-beta receptor type-2 = TGF-beta receptor type-2 (Homo sapiens, UniProt P37173); assay: Inhibition of TGBR2 signaling in human HEK293T cells assessed as inhibition of SMAD activation after 2 to 22 hrs by dual Luciferase Assay; format: cell-based, HEK-293T
TGF-beta receptor type-2, sequence (P37173 whole entry): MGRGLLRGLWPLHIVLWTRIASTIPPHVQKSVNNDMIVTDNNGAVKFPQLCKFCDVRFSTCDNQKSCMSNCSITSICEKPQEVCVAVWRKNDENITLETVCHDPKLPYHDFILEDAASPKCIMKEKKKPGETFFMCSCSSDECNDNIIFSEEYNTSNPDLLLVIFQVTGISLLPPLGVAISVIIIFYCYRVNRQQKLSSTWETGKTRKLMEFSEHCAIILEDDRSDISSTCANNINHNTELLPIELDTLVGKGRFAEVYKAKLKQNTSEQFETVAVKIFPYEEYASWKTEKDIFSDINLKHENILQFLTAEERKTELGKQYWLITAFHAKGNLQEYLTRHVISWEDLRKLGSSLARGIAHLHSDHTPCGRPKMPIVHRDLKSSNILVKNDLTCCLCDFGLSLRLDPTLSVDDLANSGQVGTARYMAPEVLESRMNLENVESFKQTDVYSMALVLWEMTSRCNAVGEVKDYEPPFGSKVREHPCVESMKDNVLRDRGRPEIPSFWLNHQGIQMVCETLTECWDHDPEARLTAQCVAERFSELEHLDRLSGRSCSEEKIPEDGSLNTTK

CGR8 [2] = assay: Promotion of cardiogenesis in mouse CGR8 cells carrying Myh6-GFP compound treated at 5 uM on days 3 to 5 measured on day 10 post differentiation by GFP reporter assay; format: functional, cell-based; method in brief: as §1
CGR8 [3] = assay: Inhibition of cardiogenesis in mouse CGR8 cells carrying Myh6-GFP compound treated at high concentration on days 3 to 5 measured on day 10 post differentiation by GFP reporter assay; format: functional, cell-based; method in brief: as §1
[4] = Inhibition of calcium transients in mouse HL-1 cells after 10 mins using Fluo-4 by fluorescene assay; format: functional
Method in brief: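 HL-1 murine atrial cells plated at 25,000/well on gelatin (0.02%)/fibronectin (5 μg/mL) in Claycomb medium with 10% FBS and 0.1 mM norepinephrine. Loaded with Hoechst 33342 and Fluo-4 for 30 min at 37 °C, then 30 min at room temperature. Washed with Tyrode's (pH 7.4); compound in Tyrode's 10 min at room temperature. 10 s videos at 33 frames/s; kinetic parameters from image analysis.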

CGR8 [5] = assay: Promotion of cardiogenesis in mouse CGR8 cells carrying Myh6-GFP compound treated at 2.5 uM on days 3 to 5 measured on day 10 post differentiation by GFP reporter assay; format: functional, cell-based
Method in brief: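 CGR8 mESCs carrying a Myh6 (α-MHC)-GFP reporter seeded in LIF-free high-glucose DMEM with 10% FBS to differentiate. Compound given on days 3–5; α-MHC-GFP fluorescence quantified by high-content imaging on day 10. Data normalized at lower concentrations.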

[6] = biological target: T1, Activin receptor type-1C (Homo sapiens) (UniProt Q8NER5); details: 2.5 uM
T1 sequence (whole entry): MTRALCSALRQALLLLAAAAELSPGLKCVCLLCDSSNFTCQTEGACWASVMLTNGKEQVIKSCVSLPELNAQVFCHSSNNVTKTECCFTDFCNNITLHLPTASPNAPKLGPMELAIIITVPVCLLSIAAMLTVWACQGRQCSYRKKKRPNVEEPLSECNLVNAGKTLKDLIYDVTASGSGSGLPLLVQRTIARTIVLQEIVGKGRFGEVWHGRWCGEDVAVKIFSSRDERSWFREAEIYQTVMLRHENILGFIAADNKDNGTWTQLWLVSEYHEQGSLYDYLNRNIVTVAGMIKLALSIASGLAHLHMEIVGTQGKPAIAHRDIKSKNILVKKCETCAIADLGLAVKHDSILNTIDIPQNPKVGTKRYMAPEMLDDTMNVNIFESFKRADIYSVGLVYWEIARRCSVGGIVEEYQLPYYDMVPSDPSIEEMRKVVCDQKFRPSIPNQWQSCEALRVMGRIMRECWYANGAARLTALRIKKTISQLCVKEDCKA

[7] = biological target: T2, Activin receptor type-1B (Homo sapiens) (UniProt P36896); details: 2.5 uM
T2 sequence (whole entry): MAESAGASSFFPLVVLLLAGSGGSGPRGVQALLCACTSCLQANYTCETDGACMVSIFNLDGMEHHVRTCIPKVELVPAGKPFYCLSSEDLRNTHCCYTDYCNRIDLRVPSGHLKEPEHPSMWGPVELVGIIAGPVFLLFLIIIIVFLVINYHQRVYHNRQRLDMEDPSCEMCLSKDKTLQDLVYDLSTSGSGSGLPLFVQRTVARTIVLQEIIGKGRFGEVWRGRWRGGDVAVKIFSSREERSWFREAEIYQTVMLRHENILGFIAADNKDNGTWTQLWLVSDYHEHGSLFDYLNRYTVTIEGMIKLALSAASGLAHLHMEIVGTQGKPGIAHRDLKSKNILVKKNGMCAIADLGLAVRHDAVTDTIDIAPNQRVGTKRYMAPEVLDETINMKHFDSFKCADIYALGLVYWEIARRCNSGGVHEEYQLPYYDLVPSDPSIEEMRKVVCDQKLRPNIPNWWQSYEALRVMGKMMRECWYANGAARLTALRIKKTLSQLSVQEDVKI

For `CCOC(=O)C1=C(C)NC2=C(C(=O)CC(C)(C)C2)C1c1ccc(-c2ccccc2)cc1` (stereo in doubt; (-)1) [listing 1 of 2 here], which Activity (CGR8 [1]) is on record?
Its Activity is “Active”.

And the inhibition (J1 (Mus musculus))?
The inhibition was “Active”.

What about the inhibition (HEK-293T) of the same compound?
Its inhibition is 41%.

With `CCOC(=O)C1=C(C)NC2=C(C(=O)CC(C)(C)C2)C1c1ccc(-c2ccccc2)cc1` (racemic) [listing 1 of 2 here] as the compound, how does the IC50 (TGF-beta receptor type-2) read?
The IC50 was 850 nM.

Which inhibition (HEK-293T) does the source give for `COC(=O)C1=C(C)NC2=C(C(=O)CC(C)(C)C2)C1c1cccc(-c2ccc3[nH]ccc3c2)c1` (racemic) here?
The inhibition was 24%.

For `CCOC(=O)C1=C(C)NC2=C(C(=O)CC(C)(C)C2)C1c1ccc(-c2ccccc2)cc1` (stereo in doubt; (+)1) [listing 1 of 2 here], which Activity (CGR8 [2]) is on record?
The Activity was “Active”.

What about the inhibition (CGR8 [3]) of the same compound?
Its inhibition is “Dose-dependent effect”.

What about the Activity (CGR8 [1]) of the same compound?
The Activity was “Active”.

What about the inhibition (J1 (Mus musculus)) of the same compound?
The inhibition was “Active”.

What about the inhibition (HEK-293T) of the same compound?
Its inhibition is 49%.

For `CCCC1CC(=O)C2=C(C1)NC(C)=C(C(=O)OC)C2c1ccc(-c2ccccc2)cc1` (single isomer, unassigned; (-)) [listing 1 of 2 here], which “inhibition (INH)” value [4] is on record?
The value was 85%.

For `CCOC(=O)C1=C(C)NC2=C(C(=O)CC(C)(C)C2)C1c1ccc(-c2ccccc2)cc1` (racemic) [listing 2 of 2 here], which inhibition (HEK-293T) is on record?
The inhibition was 51%.

For `CCCC1CC(=O)C2=C(C1)NC(C)=C(C(=O)OC)C2c1ccc(-c2ccccc2)cc1` (single isomer, unassigned; (+)) [listing 1 of 2 here], which Activity (CGR8 [5]) is on record?
Its Activity is “Active”.

And the inhibition (J1 (Mus musculus))?
Its inhibition is “Active”.

With `CCOC(=O)C1=C(C)NC2=C(C(=O)CC(C)(C)C2)C1c1ccc(-c2ccccc2)cc1` (stereo in doubt; (+)1) [listing 2 of 2 here] as the compound, how does the “inhibition (INH)” value [4] read?
The value was 44%.

What about the IC50 (TGF-beta receptor type-2) of the same compound?
Its IC50 is 460 nM.

With `COC(=O)C1=C(C)NC2=C(C(=O)CC(C)(C)C2)C1c1cccc(-c2ccc3[nH]ccc3c2)c1` (single isomer, unassigned; (-)) as the compound, how does the inhibition (HEK-293T) read?
Its inhibition is 68%.

With `CCOC(=O)C1=C(C)NC2=C(C(=O)CC(C)(C)C2)C1c1ccc(-c2ccccc2)cc1` (stereo in doubt; (-)1) [listing 2 of 2 here] as the compound, how does the “inhibition (INH)” value [4] read?
The value was 87%.

What about the IC50 (TGF-beta receptor type-2) of the same compound?
Its IC50 is 6900 nM.

With `COC(=O)C1=C(C)NC(C)=C(C(=O)OC)C1c1ccccc1[N+](=O)[O-]` [NIFEDIPINE] as the compound, how does the “inhibition (INH)” value [4] read?
The value was 66%.

For `CCCC1CC(=O)C2=C(C1)NC(C)=C(C(=O)OC)C2c1ccc(-c2ccccc2)cc1` (single isomer, unassigned; (-)) [listing 2 of 2 here], which Activity (CGR8 [5]) is on record?
Its Activity is “inactive”.

And the inhibition (J1 (Mus musculus))?
Its inhibition is “Active”.

Which inhibition (J1 (Mus musculus)) does the source give for `COC(=O)C1=C(C)NC2=C(C(=O)CC(C)(C)C2)C1c1cccc(-c2ccc3[nH]ccc3c2)c1` (single isomer, unassigned; (+)) here?
Its inhibition is “Active”.

And the inhibition (HEK-293T)?
Its inhibition is 55%.

For `NC(=O)c1ccc(-c2nc(-c3ccccn3)c(-c3ccc4c(c3)OCO4)[nH]2)cc1`, which inhibition [6] is on record?
The inhibition was 99%.

What about the inhibition [7] of the same compound?
Its inhibition is 99%.

Which “inhibition (INH)” value [4] does the source give for `CCCC1CC(=O)C2=C(C1)NC(C)=C(C(=O)OC)C2c1ccc(-c2ccccc2)cc1` (single isomer, unassigned; (+)) [listing 2 of 2 here] here?
Its value is 58%.
